Assay results published in ChEMBL document CHEMBL4371006, “Discovery of N-[4-(Quinolin-4-yloxy)phenyl]benzenesulfonamides as Novel AXL Kinase Inhibitors” (J Med Chem, 2018).

Experiments:
[1] = molecular target: Tyrosine-protein kinase Tec (Homo sapiens, UniProt P42680); experiment: Binding affinity to TEC in SILAC-labeled human MDA-MB-231 cells lysate by mass spectrometry based kinAffinity assay; type: subcellular
Summary of the method: (§1)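 MDA-MB-231 lysate applied to KinAffinity matrix of immobilized broadband kinase inhibitors at graded densities to obtain BC50 per target. Competition then run with increasing free compound to give CC50; Kd derived by Cheng-Prusoff. Two competition experiments in parallel to check equilibrium, one with lysate pre-incubated with compound before adding matrix. Quantitation by mass spectrometry.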

[2] = molecular target: Cyclin-dependent kinase 18 (Homo sapiens, UniProt Q07002); experiment: Binding affinity to PCTK3 in SILAC-labeled human MDA-MB-231 cells lysate by mass spectrometry based kinAffinity assay; type: subcellular; summary of the method: as §1
Chain of Cyclin-dependent kinase 18 (Q07002 whole entry): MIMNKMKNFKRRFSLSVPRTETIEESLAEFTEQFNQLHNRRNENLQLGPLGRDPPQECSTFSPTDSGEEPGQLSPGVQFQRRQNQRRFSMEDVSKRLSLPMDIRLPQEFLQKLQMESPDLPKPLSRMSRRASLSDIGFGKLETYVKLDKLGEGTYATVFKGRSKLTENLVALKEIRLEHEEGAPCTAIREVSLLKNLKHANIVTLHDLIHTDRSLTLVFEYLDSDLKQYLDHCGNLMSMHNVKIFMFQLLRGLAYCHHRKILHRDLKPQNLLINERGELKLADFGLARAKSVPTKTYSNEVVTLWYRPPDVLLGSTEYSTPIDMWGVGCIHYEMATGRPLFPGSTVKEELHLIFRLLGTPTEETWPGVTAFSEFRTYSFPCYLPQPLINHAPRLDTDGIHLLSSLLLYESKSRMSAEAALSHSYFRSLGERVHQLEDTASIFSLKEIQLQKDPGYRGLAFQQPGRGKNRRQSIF

[3] = test system: MDA-MB-231; experiment: Antimetastatic activity against human MDA-MB-231 cells xenografted in mouse assessed as reduction in lung metastasis at 30 mg/kg, ip bid measured 3 times per week starting at day 12 by hematoxylin and eosin staining based assay relative to control; type: functional; set-up: scale not given: the % may be the effect or the level left
Summary of the method: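 Female SCID/Beige mice inoculated with 2 x 10^6 MDA-MB-231 cells in HBSS:Matrigel (1:1) into third mammary fat pad under ketamine/xylazine. Test agent 30 mg/kg ip twice daily (12 h apart) in PEG400/H2O 70:30, or paclitaxel 10 mg/kg iv three times weekly; 10 mice/group. Tumors measured three times weekly from day 12; lungs and lymph nodes excised, formalin-fixed, nodes H&E-scored (mean ± SEM).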

Chain of Tyrosine-protein kinase Tec (P42680 whole entry): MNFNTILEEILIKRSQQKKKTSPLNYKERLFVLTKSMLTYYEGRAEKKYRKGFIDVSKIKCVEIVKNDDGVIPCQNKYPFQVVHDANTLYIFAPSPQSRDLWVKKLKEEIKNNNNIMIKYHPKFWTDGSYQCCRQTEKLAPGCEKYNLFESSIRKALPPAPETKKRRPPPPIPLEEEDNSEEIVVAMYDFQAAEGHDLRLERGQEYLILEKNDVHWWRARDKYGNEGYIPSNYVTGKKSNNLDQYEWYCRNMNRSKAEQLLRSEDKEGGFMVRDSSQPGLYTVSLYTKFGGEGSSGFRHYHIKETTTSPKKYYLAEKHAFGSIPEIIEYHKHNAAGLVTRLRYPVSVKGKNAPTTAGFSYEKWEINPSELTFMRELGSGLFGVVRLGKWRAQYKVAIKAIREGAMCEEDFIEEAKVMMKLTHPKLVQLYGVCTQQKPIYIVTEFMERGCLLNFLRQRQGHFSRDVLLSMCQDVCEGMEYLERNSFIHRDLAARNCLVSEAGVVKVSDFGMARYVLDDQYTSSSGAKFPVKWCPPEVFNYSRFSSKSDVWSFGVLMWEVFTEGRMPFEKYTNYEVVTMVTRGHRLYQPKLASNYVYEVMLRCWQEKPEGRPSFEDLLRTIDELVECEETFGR

Kd(free) [1]	Kd(free) [2]	SMILES	Activity [3]
> 3.674 µM	–	COc1cc2c(Oc3ccc(NS(=O)(=O)c4c(F)cccc4F)cc3F)ccnc2cc1OCCCN1CCN(C)CC1	–
–	> 6.194 µM	COc1cc2c(Oc3ccc(NS(=O)(=O)c4cc(F)ccc4F)cc3F)ccnc2cc1OCCCN1CCN(C)CC1	65.7%
